From ChEMBL document CHEMBL1124437, “Analogues of cisplatin derived from diaminodideoxytetritols. Synthesis and activity against the ADJ/PC6 plasmacytoma in mice” (J Med Chem, 1989) come the findings set out here.

Data set [1] can be described thus: Therapeutic index is the ratio of LD50 to ED90. Summed up:
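In female Balb-C mice bearing subcutaneous ADJ/PC6 tumor, dosed ip or po at 5, 25, 125 and 625 mg per kg (six animals per dose). Therapeutic index is the 50% lethal dose divided by the dose causing 90% tumor regression (LD50/ED90).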

Data set [2] relates to Mus musculus. Put plainly: Antitumor activity against ADJ/PC6 tumor subcutaneously implanted into female intraperitoneal compound administration. The format is functional, organism-based. The essentials:
(§1)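 ADJ/PC6 plasmacytoma implanted subcutaneously in female Balb-C mice, with compound given by intraperitoneal injection. Four dose levels were tested (5, 25, 125 and 625 mg per kg), six mice per dose. LD50 is the 50% lethal dose, ED90 is the dose giving 90% tumor regression, and therapeutic index = LD50/ED90.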

Data set [3] has as its system Mus musculus. Put plainly: Compound was screened for antitumor activity against ADJ/PC6 tumor subcutaneously implanted into female intraperitoneal compound administration. The format is functional, organism-based. The essentials:
as §1

CISPLATIN [listing 1 of 2 here]: the TI in data set [1] was found to be 8.1.
By LD50 is commonly meant the dose at which mortality reaches 50%. Consider CISPLATIN [listing 2 of 2 here], for which, in the data set with Mus musculus [2], the LD50 was 13 mg/kg.
In the case of “cis-dichloro(cis-5,6-diamino-1,3-dioxepane)platinum (II) [listing 1 of 2 here]”, the TI in data set [1] was 4.1.
The substance “cis-dichloro(cis-5,6-diamino-1,3-dioxepane)platinum (II) [listing 2 of 2 here]” had an LD50 in the data set on Mus musculus [3] of 41.5 mg/kg.
